Bioassay records as filed in PubChem BioAssay.
Rin1 Abl inh – inhibitors of Rin1-Abl protein binding, primary screen, biochemical, TR-FRET. Tyrosine-protein kinase ABL1 (Homo sapiens) + Ras and Rab interactor 1 (Homo sapiens), …. inhibition, % at 7.35 µM. 360,000 tested, 0.4% active. AID 588664, 2011; in the data active = inhibition above about 5%, passing the limit was not always enough
PG9 binder – binders of HIV-1 gp120 antibody PG9, primary screen, biochemical, TR-FRET. TR-FRET gp120-PG9 antibody binding. inhibition, % at 6.7 µM. HIV-1 gp120 / PG9 antibody interaction. 360,000 tested, 0.43% active; in the data active = inhibition above about 8.5%
NR1D1 modulator – modulators of Rev-erb alpha DNA binding, primary screen, biochemical, FITC-DNA, fluorescence polarization, uHTS. Nuclear receptor subfamily 1 group D member 1 (Homo sapiens), P20393. Rev-erbα–FITC-DNA binding, 90 min. activity, % at 10 µM. 370,000 tested, 0.79% active. AID 1259318, 2017;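 active = activity above about 14%, limit read from the data; passing the limit was not always enough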;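 note: 0% = DMSO wells with 35 nM protein and 100% = DMSO wells with 750 nM protein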
Target sequence (P20393 whole entry, looked up): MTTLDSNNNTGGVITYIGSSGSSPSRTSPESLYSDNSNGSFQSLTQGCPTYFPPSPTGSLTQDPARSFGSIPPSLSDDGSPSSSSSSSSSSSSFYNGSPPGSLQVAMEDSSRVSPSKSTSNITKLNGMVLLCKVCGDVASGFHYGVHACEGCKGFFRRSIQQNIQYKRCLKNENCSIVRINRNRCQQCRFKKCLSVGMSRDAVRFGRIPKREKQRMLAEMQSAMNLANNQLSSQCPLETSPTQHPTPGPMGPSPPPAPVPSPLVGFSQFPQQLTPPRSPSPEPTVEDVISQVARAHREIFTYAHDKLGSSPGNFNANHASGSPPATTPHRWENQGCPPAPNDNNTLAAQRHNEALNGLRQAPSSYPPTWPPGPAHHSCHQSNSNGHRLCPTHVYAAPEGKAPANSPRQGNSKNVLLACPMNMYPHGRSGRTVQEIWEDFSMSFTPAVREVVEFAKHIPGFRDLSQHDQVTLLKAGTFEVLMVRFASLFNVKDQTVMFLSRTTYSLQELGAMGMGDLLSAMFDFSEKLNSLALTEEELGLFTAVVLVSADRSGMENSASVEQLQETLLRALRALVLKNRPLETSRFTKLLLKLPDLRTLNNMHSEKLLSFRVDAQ
TbMetRS inhib – T. brucei MetRS inhibitors, primary screen, biochemical, luminescence. methionyl-tRNA synthetase (Trypanosoma brucei brucei). purified T. brucei MetRS, ATP depletion, Kinase-Glo luminescence. inhibition, % at 11.9 µM. 360,000 tested, 0.4% active. AID 624268, 2012;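 active = inhibition above a per-plate cutoff of the control wells' mean inhibition plus 3 SD, cut at about 5.5% in these data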;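 note: 0% = DMSO wells median and 100% = median of wells with control inhibitor compound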
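Material – parasite MetRS enzyme · Medium – HEPES-MgCl2-KCl buffer plus DTT, spermine, BSA, pyrophosphatase · Reagent – ATP, methionine and E. coli bulk tRNA substrates · Times – 15 min enzyme-compound preincubation, 2 h reaction, 10 min detection, 25 °C · Measured by – luminescence of leftover ATP · Evaluation – percent inhibition relative to median high and low control wells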
PG9 binder conf – binders of anti-gp120 antibody PG9, confirmation, biochemical, TR-FRET. TR-FRET PG9 antibody binding. inhibition, % at 6.7 µM. 1,500 tested, 90% active. shares compounds with PG9 binder. AID 651571, 2012; in the data active = inhibition above about 9%
PGV04 Ab binding – binders of control antibody PGV04, counter-screen for PG9 antibody binder project, biochemical, TR-FRET, distinct HIV envelope site; TR-FRET PGV04 antibody-gp120 binding; 1,500 tested, 95% active; shares compounds with PG9 binder; inhibition, % at 6.7 µM; in the data active = inhibition above about 9.5%
PG9 bind DR – small-molecule binders of antibody PG9, dose response, biochemical, TR-FRET, HIV-1 gp120 antibody; shares compounds with PG9 binder; TR-FRET PG9 antibody-gp120 binding inhibition; IC50, µM; 95 tested, under 10 active; AID 651848, 2012; in the data active = IC50 below about 10 µM
PGV04 DR counter – binders of control antibody PGV04, dose response, counter-screen for PG9 antibody binder project, biochemical, TR-FRET, distinct HIV envelope site; shares compounds with PG9 binder; TR-FRET binding to control antibody PGV04; IC50, µM; 95 tested, 20% active; AID 651937, 2012
PG126 DR counter – binders of control antibody PG126, dose response, counter-screen for PG9 antibody binder project, biochemical, TR-FRET, distinct HIV envelope site | shares compounds with PG9 binder | IC50, µM | 95 tested, 20% active | AID 651939, 2012 | TR-FRET binding to antibody PG126, counterscreen
* hit, by the source's call. Compounds with a hit are over-represented: about 1.8% of the library has one in this group of screens. Cut-off read from the data, not from the text of the source, unless noted: active = IC50 below about 9 µM; inactive = the rest.

How did Cc1cccc(NC(=O)CSc2nc3nc4c(cc3c(=O)n2-c2ccccc2)CCCC4)c1 do in these assays?
Rin1 Abl inh: -9; PG9 binder: 29*; NR1D1 modulator: 22; TbMetRS inhib: -1; PG9 binder conf: 25*; PGV04 Ab binding: 39*

What do the screens show for `Cc1ccccc1-c1cc(=O)c2c(O)cccc2o1`?
Rin1 Abl inh: 1; PG9 binder: -4; NR1D1 modulator: 4; TbMetRS inhib: 0

Results for COCCNC(=O)c1c[nH]c2ccc(S(=O)(=O)Nc3ccc(F)cc3F)cc2c1=O ?
Rin1 Abl inh: -1; PG9 binder: 9.3*; NR1D1 modulator: -7; TbMetRS inhib: -1; PG9 binder conf: 22*; PGV04 Ab binding: 22*; PG9 bind DR: >67; PGV04 DR counter: >67; PG126 DR counter: >67

What do the screens show for `Cc1c(NC(=O)c2ccc3c(c2)OCO3)cccc1-c1nc2ccccc2s1`?
Rin1 Abl inh: 1; PG9 binder: 2; NR1D1 modulator: 13; TbMetRS inhib: 0

What do the screens show for `Cc1ccccc1NC(=O)c1sc2nc3c(c(-c4ccco4)c2c1N)CCCC3`?
Rin1 Abl inh: 1; PG9 binder: 71*; NR1D1 modulator: 4; TbMetRS inhib: 0; PG9 binder conf: 62*; PGV04 Ab binding: 71*

Results for CC(COc1cc(F)cc(C#N)c1)CN1CCC(C(O)(c2ccccc2)c2ccccc2)CC1 (configuration not stated) ?
NR1D1 modulator: -1

What do the screens show for `COc1ccc(-c2cc(C(=O)OCC(=O)NC3CC3)c3ccccc3n2)cc1OC`?
Rin1 Abl inh: -1; PG9 binder: 0; NR1D1 modulator: 1; TbMetRS inhib: 0

How did O=[N+]([O-])c1ccc(Cn2ccc3ccc(-c4ccc5ccn(Cc6ccccc6)c5c4)cc32)cc1 do in these assays?
NR1D1 modulator: -1

Results for Cc1ccc(Sc2c(O)c3ccccc3n(C)c2=O)cc1 ?
Rin1 Abl inh: -26; PG9 binder: 14*; NR1D1 modulator: 2; TbMetRS inhib: 0; PG9 binder conf: 17*; PGV04 Ab binding: 24*

How did CCCCN1CC(=O)N2[C@H]3c4ccc(OC)cc4OC[C@@H]3[C@H](c3ccccc3)[C@]2(C)C1=O do in these assays?
Rin1 Abl inh: 8; PG9 binder: 1; NR1D1 modulator: -5; TbMetRS inhib: 0

What do the screens show for `CCCCn1c(=O)[nH]c(=O)c2c1nc(-c1ccccc1F)n2Cc1ccccc1`?
Rin1 Abl inh: -5; PG9 binder: 1; NR1D1 modulator: 4; TbMetRS inhib: 0

What do the screens show for `O=C(NC1CCSc2ccccc21)c1ccc(C(F)(F)F)cc1` (configuration not stated)?
Rin1 Abl inh: -3; PG9 binder: 11*; NR1D1 modulator: 3; TbMetRS inhib: 0; PG9 binder conf: 11*; PGV04 Ab binding: 18*

How did Cn1ncc(Cl)c1C(=O)Nc1sc2c(c1C(N)=O)CCC2 do in these assays?
Rin1 Abl inh: -7; PG9 binder: 8.7*; NR1D1 modulator: 10; TbMetRS inhib: -1; PG9 binder conf: 12*; PGV04 Ab binding: 29*

Results for CSc1ncc(CN2CCC(C(=O)Nc3cccc(-c4cscn4)c3)CC2)cn1 ?
Rin1 Abl inh: 1; PG9 binder: -3; NR1D1 modulator: -4; TbMetRS inhib: 0

How did Cc1cc(Br)cn2cc(C(=O)O)nc12 do in these assays?
Rin1 Abl inh: -14; PG9 binder: 16*; NR1D1 modulator: -1; TbMetRS inhib: 0; PG9 binder conf: 21*; PGV04 Ab binding: 26*

How did O=C(O)c1cnn(-c2nc(-c3ccc(Br)cc3)cs2)c1C(F)(F)F do in these assays?
Rin1 Abl inh: 2; PG9 binder: 9.6*; NR1D1 modulator: 3; TbMetRS inhib: 0; PG9 binder conf: 13*; PGV04 Ab binding: 23*

What do the screens show for `CN(C)C(=O)COC(=O)c1ccccc1Sc1ccccc1C#N`?
Rin1 Abl inh: 1; PG9 binder: -1; NR1D1 modulator: 2; TbMetRS inhib: 0

What do the screens show for `CC(C)(C)N1Cc2nnn(Cc3ccccc3)c2-c2cc(N3CCCCC3)ccc2S1(=O)=O`?
NR1D1 modulator: 2

How did CCOc1cccc(C2C(C#N)=C(N)Oc3cc(C)n(Cc4ccccn4)c(=O)c32)c1OCC (configuration not stated) do in these assays?
Rin1 Abl inh: -1; PG9 binder: -2; NR1D1 modulator: 0; TbMetRS inhib: 0

Results for COc1ccc2[nH]c3c(=S)nc[nH]c3c2c1 ?
Rin1 Abl inh: inactive; PG9 binder: 50*; NR1D1 modulator: 0; TbMetRS inhib: 0; PG9 binder conf: 26*; PGV04 Ab binding: 26*; PG9 bind DR: >67; PGV04 DR counter: >67; PG126 DR counter: >67

How did O=C(COC(=O)c1cc(Cl)ccc1O)c1ccc2c(c1)OCO2 do in these assays?
Rin1 Abl inh: 2; PG9 binder: 11*; NR1D1 modulator: 8; TbMetRS inhib: 0; PG9 binder conf: 10*; PGV04 Ab binding: 15*

Results for O=C(NCCC1CCCCN1S(=O)(=O)c1ccc(F)cc1)C(=O)Nc1ccccc1F (configuration not stated) ?
Rin1 Abl inh: 0; PG9 binder: 10*; NR1D1 modulator: 0; TbMetRS inhib: 0; PG9 binder conf: 4; PGV04 Ab binding: 7

Results for Cc1ccc(NC(=O)C2CCCN(S(=O)(=O)c3ccc4[nH]c(=O)ccc4c3)C2)cc1C (configuration not stated) ?
Rin1 Abl inh: 3; PG9 binder: 6; NR1D1 modulator: 5; TbMetRS inhib: 2

How did C=CCN1[C@@H](C)[C@@H](c2ccccc2)Oc2c(Cl)cccc2S1(=O)=O do in these assays?
PG9 binder: -3; NR1D1 modulator: 2

How did O=[N+]([O-])c1ccc(N/N=C/c2cccc(O)c2O)c(S(=O)(=O)N2CCOCC2)c1 do in these assays?
Rin1 Abl inh: 1; PG9 binder: -3; NR1D1 modulator: 6; TbMetRS inhib: 0

What do the screens show for `N#C/C(=C(/O)c1cccc(F)c1)c1nc2ccccc2s1`?
Rin1 Abl inh: -1; PG9 binder: 0; NR1D1 modulator: 1; TbMetRS inhib: -1
